Data from ChEMBL document CHEMBL4622988, “Elucidation of Mechanism for Ligand Efficacy at Leukotriene B4 Receptor 2 (BLT2)” (ACS Med Chem Lett, 2020).
Activity calls are given as the source filed them. The calls are words filed in the database; no cut-off is given here.

Legend:
[1] = molecular target: T1, Leukotriene B4 receptor 2 (Homo sapiens, UniProt Q9NPC1); experiment: Displacement of [3H]LTB4 from HA-epitope tagged human BLT2 expressed in CHOK1 cells incubated for 60 mins by liquid scintillation counting method; assay type: cell-based, CHO-K1
T1 sequence (Q9NPC1 whole entry): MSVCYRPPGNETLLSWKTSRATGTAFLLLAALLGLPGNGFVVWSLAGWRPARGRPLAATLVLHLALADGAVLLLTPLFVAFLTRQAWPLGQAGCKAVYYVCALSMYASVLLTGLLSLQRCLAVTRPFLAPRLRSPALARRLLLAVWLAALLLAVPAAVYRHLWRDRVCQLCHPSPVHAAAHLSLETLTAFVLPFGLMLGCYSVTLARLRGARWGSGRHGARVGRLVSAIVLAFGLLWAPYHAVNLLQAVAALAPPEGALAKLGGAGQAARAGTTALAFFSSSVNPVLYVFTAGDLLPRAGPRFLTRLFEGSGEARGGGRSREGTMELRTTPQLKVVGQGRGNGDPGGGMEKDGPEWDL
Summary of the method: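 Competition binding: test ligand competed with 3H-LTB4 for binding to membranes prepared from cells expressing BLT2.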

[2] = tested on: CHO-K1; experiment: Agonist activity at HA-epitope tagged human BLT2 Y271A mutant expressed in CHOK1 cells assessed as induction of chemotactic motility at 300 nM incubated for 2 hrs by hematoxylin and eosin staining based optical microscopic method; assay type: cell-based
Summary of the method: (§1)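 CHO cells were transfected with wild-type BLT2, the Y271A mutant or the Y271A/N275A double mutant, then exposed to agonist to induce chemotactic motility. Migrating cells were fixed and stained with hematoxylin/eosin for counting.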

[3] = molecular target: T2, Leukotriene B4 receptor 2 (Homo sapiens) (UniProt Q9NPC1); experiment: Agonist activity at HA-epitope tagged human BLT2 expressed in CHOK1 cells assessed as induction of chemotactic motility at 300 nM incubated for 2 hrs by hematoxylin and eosin staining based optical microscopic method; assay type: cell-based; conditions: CHO-K1; summary of the method: as §1
T2 sequence (whole entry): T1 sequence (Q9NPC1 whole entry)

[4] = tested on: CHO-K1; experiment: Agonist activity at HA-epitope tagged human BLT2 Y271A/N275A double mutant expressed in CHOK1 cells assessed as induction of chemotactic motility at 300 nM incubated for 2 hrs by hematoxylin and eosin staining based optical microscopic method; assay type: cell-based; summary of the method: as §1
[5] = tested on: CHO-K1; experiment: Agonist activity at HA-epitope tagged human BLT2 Y271A/N275A double mutant expressed in CHOK1 cells assessed as induction of chemotactic motility at 100 nM incubated for 2 hrs by hematoxylin and eosin staining based optical microscopic method; assay type: cell-based; summary of the method: as §1
[6] = tested on: CHO-K1; experiment: Agonist activity at HA-epitope tagged human BLT2 Y271A mutant expressed in CHOK1 cells assessed as induction of chemotactic motility at 100 nM incubated for 2 hrs by hematoxylin and eosin staining based optical microscopic method; assay type: cell-based; summary of the method: as §1
[7] = molecular target: T2, Leukotriene B4 receptor 2 (Homo sapiens); experiment: Agonist activity at HA-epitope tagged human BLT2 expressed in CHOK1 cells assessed as induction of chemotactic motility at 100 nM incubated for 2 hrs by hematoxylin and eosin staining based optical microscopic method; assay type: cell-based; conditions: CHO-K1; summary of the method: as §1

With `CCCCC(=O)N(Cc1ccc(-c2ccccc2C)cc1)c1ccccc1` the Kd ([1]; cho-k1) was “Not Active”.

In the case of `CCCCC/C=C\C[C@H](O)/C=C/C=C\C/C=C\CCCC(=O)O`, the Activity [2] is reported as “Active”, the Activity [3] is reported as “Active” and the Activity [4] is reported as “inactive”.

`CCCCC[C@H](O)/C=C/C=C/C/C=C\CCCC(=O)O` was tested, and the Activity [5] was “inactive”, the Activity [6] was “inactive” and the Activity [7] was “Active”.

In the case of `CCCCC/C=C\C[C@@H](O)/C=C/C=C/C=C\[C@@H](O)CCCC(=O)O`, the Activity [2] is reported as “Active”, the Activity [3] is reported as “Active” and the Activity [4] is reported as “inactive”.

In the case of `CCCCC(=O)N(Cc1ccc(-c2ccccc2C(=O)O)cc1)c1ccccc1`, the Kd ([1]; read-out: Kd) is reported as 0.0147 µM, the Activity [5] is reported as “inactive” and the Activity [6] is reported as “inactive”. The Activity [7] was “Active”.
